≈ marks a conversion by molar mass, not a printed value.

MIC, IC50 and Geometric mean data for 7 compounds are collected here from ChEMBL document CHEMBL1129660, “Studies on 6-aminoquinolones: synthesis and antibacterial evaluation of 6-amino-8-methylquinolones” (J Med Chem, 1996).

What all share (assay type): functional
In assay [1] the test system is Escherichia coli. Nature of the assay: Antibacterial activity tested against Escherichia coli ATCC 8739. A digest of the protocol: (§1)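 MICs (µg/mL) determined by conventional agar dilution against a panel of eight Gram-negative and five Gram-positive reference strains.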
For assay [2], the system named is Escherichia coli. Briefly: Antibacterial activity tested against Escherichia coli ISF 432. A digest of the protocol: as §1
The test system of assay [3] is Escherichia coli. Briefly: Inhibitory activity against gyrase supercoiling activity from Escherichia coli. The method, boiled down:
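Inhibition of DNA gyrase supercoiling activity, by a previously described protocol with slight modifications. IC50 derived by densitometric quantification of the supercoiled DNA peak in an agarose gel.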

Assay [4] concerns Enterobacter cloacae. Nature of the assay: Antibacterial activity tested against Enterobacter cloacae OMNFI 174.
For assay [5], the system named is Bacteria. Nature of the assay: Geometric mean of antibacterial activity (Gram +ve bacteria) of the compound. The method, boiled down:
(§2)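 Geometric means calculated from agar-dilution MICs (µg/mL), taken separately across the five Gram-positive and the eight Gram-negative panel strains.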

Assay [6] is described as follows: Geometric mean of antibacterial activity (Gram -ve bacteria) of the compound. The method, boiled down:
as §2

Assay [7] concerns Klebsiella pneumoniae. Nature of the assay: Antibacterial activity tested against Klebsiella pneumoniae (Klebsiella pneumoniae) ATCC 10031. A digest of the protocol:
as §1

The subject of assay [8] is Proteus vulgaris. Briefly: Antibacterial activity tested against Proteus vulgaris CNUR 5. The method, boiled down: as §1
Assay [9] has as its system Providencia stuartii. Briefly: Antibacterial activity tested against Providencia stuartii CNUR 5. The method, boiled down: as §1
Assay [10] relates to Pseudomonas aeruginosa. Nature of the assay: Antibacterial activity tested against P. ae (Pseudomonas aeruginosa) ATCC 9027. The method, boiled down:
as §1

In assay [11] the test system is Shigella. Nature of the assay: Antibacterial activity tested against Shigella enteritidis. The method, boiled down:
as §1

Assay [12] relates to Staphylococcus aureus. Briefly: Antibacterial activity against Staphylococcus aureus ATCC 6538. The method, boiled down:
as §1

Assay [13] relates to Staphylococcus aureus. Briefly: Antibacterial activity against Staphylococcus aureus MPR 5. The method, boiled down:
as §1

Assay [14] has as its system Enterococcus faecalis. Briefly: Antibacterial activity tested against Streptococcus faecalis LEP Br. A digest of the protocol: as §1
Assay [15] has as its system Staphylococcus epidermidis. Briefly: Antibacterial activity tested against Staphylococcus epidermidis CPHL A2. A digest of the protocol: as §1
Assay [16] relates to Staphylococcus epidermidis. Nature of the assay: Antibacterial activity tested against Staphylococcus epidermidis HCF Berset C. The method, boiled down: as §1
The subject of assay [17] is Enterococcus faecium. Briefly: Antibacterial activity tested against Enterococcus faecium.
Assay [18] relates to Enterococcus faecalis. Briefly: Antibacterial activity tested against Enterococcus faecalis.
Assay [19] relates to Staphylococcus aureus. Nature of the assay: Antibacterial activity tested against Staphylococcus aureus Methicillin-and Ciprofloxacin resistants; Range is 2-8 ug/mL.
Assay [20] concerns Streptococcus pneumoniae. Briefly: Antibacterial activity tested against Streptococcus pneumoniae; Range is 1-2 ug/mL.
Assay [21] has as its system Staphylococcus aureus. Nature of the assay: Antibacterial activity tested against Staphylococcus aureus; Range is 0.06-0.13 ug/mL.

For orientation: MIC means the lowest concentration found to suppress growth. A high value points to weaker potency. In general, IC50 refers to the concentration at which inhibition is half-maximal. A high value points to weaker potency in that assay. On to `Cc1c(N2CCN(C)CC2)c(N)cc2c(=O)c(C(=O)O)cn(C3CC3)c12`, for which the MIC in [1] stood at 0.03 µg/mL (≈ 0.0842 µM); in [2], 0.03 µg/mL (≈ 0.0842 µM); in [4], 0.125 µg/mL (≈ 0.351 µM); in assay [7], 0.03 µg/mL (≈ 0.0842 µM); in assay [8], 4 µg/mL (≈ 11.2 µM); in assay [9], 2 µg/mL (≈ 5.61 µM). Also, the MIC was found to be 2 µg/mL (≈ 5.61 µM) in assay [10]; 0.06 µg/mL (≈ 0.168 µM) in [11]; 0.5 µg/mL (≈ 1.4 µM) in assay [12]; 0.5 µg/mL (≈ 1.4 µM) in [13]; 4 µg/mL (≈ 11.2 µM) in assay [14]; 1 µg/mL (≈ 2.81 µM) in assay [15]. In [16], this compound yielded an MIC of 1 µg/mL (≈ 2.81 µM). Moreover, the IC50 in [3] stood at 3.78 µg/mL (≈ 10.6 µM). In addition, the figures for the Geometric mean in assay [5] and in assay [6] were 1 and 0.205, respectively.

As to `Cc1c(N2CCN(C)CC2)c([N+](=O)[O-])cc2c(=O)c(C(=O)O)cn(C3CC3)c12`, the MIC in assay [1] was found to be 16 µg/mL (≈ 41.4 µM); in assay [2], 4 µg/mL (≈ 10.4 µM); in assay [4], 8 µg/mL (≈ 20.7 µM); in assay [7], 16 µg/mL (≈ 41.4 µM); in assay [8], 64 µg/mL (≈ 166 µM); in [9], 32 µg/mL (≈ 82.8 µM). Besides, the MIC is 64 µg/mL (≈ 166 µM) in assay [10]; 1 µg/mL (≈ 2.59 µM) in [11]; 4 µg/mL (≈ 10.4 µM) in assay [12]; 4 µg/mL (≈ 10.4 µM) in [13]; 16 µg/mL (≈ 41.4 µM) in assay [14]; 2 µg/mL (≈ 5.18 µM) in [15]. In [16], inhibition of growth (MIC) required 4 µg/mL (≈ 10.4 µM). The Geometric mean was 4.595 in [5] and 13.454 in [6].

Consider `Cc1c(N2CCC(C)CC2)c([N+](=O)[O-])cc2c(=O)c(C(=O)O)cn(C3CC3)c12`, for which the MIC in assay [1] is 32 µg/mL (≈ 83 µM); in assay [2], 2 µg/mL (≈ 5.19 µM); in [4], 64 µg/mL (≈ 166 µM); in assay [7], 64 µg/mL (≈ 166 µM); in assay [8], 64 µg/mL (≈ 166 µM); in assay [9], 64 µg/mL (≈ 166 µM). Moreover, the MIC in [10] turned out to be 64 µg/mL (≈ 166 µM); in assay [11] it was 64 µg/mL (≈ 166 µM); in [12], 32 µg/mL (≈ 83 µM); in assay [13], 2 µg/mL (≈ 5.19 µM); in [14], 32 µg/mL (≈ 83 µM); in assay [15] it was 4 µg/mL (≈ 10.4 µM). It took 4 µg/mL (≈ 10.4 µM) to inhibit growth in assay [16] (MIC). Besides, the figures for the Geometric mean in assay [5] and in [6] were 8 and 38.054, respectively.

As for `CNc1cc2c(=O)c(C(=O)O)cn(C3CC3)c2c(C)c1N1CCC(C)CC1`, the MIC was 1 µg/mL (≈ 2.71 µM) in [1]; 0.5 µg/mL (≈ 1.35 µM) in assay [2]; 64 µg/mL (≈ 173 µM) in assay [4]; 0.5 µg/mL (≈ 1.35 µM) in assay [7]; > 128 µg/mL in assay [8]; 16 µg/mL (≈ 43.3 µM) in assay [9]. Moreover, the MIC in [10] is > 128 µg/mL; in [11] it was 64 µg/mL (≈ 173 µM); in assay [12], 1 µg/mL (≈ 2.71 µM); in assay [13] it was 1 µg/mL (≈ 2.71 µM); in assay [14], 32 µg/mL (≈ 86.6 µM); in assay [15] it was 2 µg/mL (≈ 5.41 µM). In assay [16], this compound yielded an MIC of 4 µg/mL (≈ 10.8 µM). For the same compound, the figures for the Geometric mean in assay [5] and in assay [6] were 3.031 and 11.313, respectively.

As to `CN1CCN(c2nc3c(cc2N)c(=O)c(C(=O)O)cn3C2CC2)CC1`, the MIC turned out to be 0.125 µg/mL (≈ 0.364 µM) in assay [1]; 0.06 µg/mL (≈ 0.175 µM) in assay [2]; 0.125 µg/mL (≈ 0.364 µM) in [4]; 0.03 µg/mL (≈ 0.0874 µM) in [7]; 64 µg/mL (≈ 186 µM) in [8]; 2 µg/mL (≈ 5.82 µM) in assay [9]. Besides, the MIC in assay [10] amounted to 2 µg/mL (≈ 5.82 µM); in assay [11], 0.125 µg/mL (≈ 0.364 µM); in assay [12] it was 4 µg/mL (≈ 11.6 µM); in [13] it was 4 µg/mL (≈ 11.6 µM); in [14], 32 µg/mL (≈ 93.2 µM); in assay [15], 4 µg/mL (≈ 11.6 µM). In assay [16], this compound returned an MIC of 4 µg/mL (≈ 11.6 µM). Further, the results for the Geometric mean in assay [5] and in [6] were 6.063 and 0.416, respectively.

With `Cc1c(N2CCSCC2)c(N)cc2c(=O)c(C(=O)O)cn(C3CC3)c12`, the MIC in assay [17] came to 2 µg/mL (≈ 5.56 µM); in assay [1], 0.25 µg/mL (≈ 0.696 µM); in assay [18] it was 0.5 µg/mL (≈ 1.39 µM); in assay [2], 0.03 µg/mL (≈ 0.0835 µM); in assay [4], 0.25 µg/mL (≈ 0.696 µM); in assay [7] it was 0.02 µg/mL (≈ 0.0556 µM). Moreover, the MIC in assay [8] stood at 32 µg/mL (≈ 89 µM); in assay [9], 2 µg/mL (≈ 5.56 µM); in assay [10], 1 µg/mL (≈ 2.78 µM); in assay [11] it was 0.125 µg/mL (≈ 0.348 µM); in assay [12], 0.06 µg/mL (≈ 0.167 µM); in assay [13], 0.06 µg/mL (≈ 0.167 µM). Also, the MIC in assay [19] was found to be 2 µg/mL (≈ 5.56 µM); in assay [20], 1 µg/mL (≈ 2.78 µM); in [21], 0.06 µg/mL (≈ 0.167 µM); in assay [14] it was 0.5 µg/mL (≈ 1.39 µM); in assay [15] it was 0.125 µg/mL (≈ 0.348 µM); in [16], 0.125 µg/mL (≈ 0.348 µM). Also, inhibition in [3] was half-maximal at 1.42 µg/mL (≈ 3.95 µM) (IC50). Moreover, the figures for the Geometric mean in assay [5] and in assay [6] were 0.123 and 0.362, respectively.

As to `Nc1cc2c(=O)c(C(=O)O)cn(C3CC3)c2cc1N1CCNCC1`, the MIC came to 0.25 µg/mL (≈ 0.761 µM) in assay [1]; 0.03 µg/mL (≈ 0.0914 µM) in assay [2]; 0.25 µg/mL (≈ 0.761 µM) in assay [4]; 0.25 µg/mL (≈ 0.761 µM) in assay [7]; 32 µg/mL (≈ 97.5 µM) in assay [8]; 32 µg/mL (≈ 97.5 µM) in assay [9]. Besides, the MIC in assay [10] was determined as 2 µg/mL (≈ 6.09 µM); in assay [11], 0.25 µg/mL (≈ 0.761 µM); in assay [12], 64 µg/mL (≈ 195 µM); in assay [13], 64 µg/mL (≈ 195 µM); in assay [14] it was 128 µg/mL (≈ 390 µM); in assay [15] it was 16 µg/mL (≈ 48.7 µM). The compound also displayed an MIC in assay [16] of 16 µg/mL (≈ 48.7 µM). In addition, the Geometric mean is 42.224 in assay [5] and 0.836 in assay [6].
